From ChEMBL document CHEMBL3621102, “Structure-activity study of quinazoline derivatives leading to the discovery of potent EGFR-T790M inhibitors” (Eur J Med Chem, 2015)
The source made the active and inactive calls. The calls are words filed in the database; no cut-off is given here.

Columns and labels:
NCI-H1975 [1] = assay: Antitumor activity against human NCI-H1975 cells xenografted in BALB/c mouse assessed as tumor growth inhibition at 20 mg/kg po, qd for 21 days relative to control; format: functional
Method in brief: (§1)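 Athymic mice received 2 × 10⁶ tumour cells subcutaneously in the right flank. At 100–300 mm³ they were randomised to control and treatment groups (n = 6); controls received vehicle alone. Tumour volume = length × width²/2 and RTV = Vt/V0.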

NCI-H1975 [2] = assay: Antiproliferative activity against human NCI-H1975 cells assessed as growth inhibition; format: functional
Method in brief: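 NCI-H1975 cells were grown in RPMI with 1 mM sodium pyruvate, 10% FBS and 1% penicillin-streptomycin, under humidified 5% CO₂ at 37 °C. Growth inhibition was read as GI₅₀.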

[3] = target: Epidermal growth factor receptor (Homo sapiens, UniProt P00533); assay: Inhibition of EGFR (unknown origin) by ELISA method
Sequence of Epidermal growth factor receptor (P00533 whole entry): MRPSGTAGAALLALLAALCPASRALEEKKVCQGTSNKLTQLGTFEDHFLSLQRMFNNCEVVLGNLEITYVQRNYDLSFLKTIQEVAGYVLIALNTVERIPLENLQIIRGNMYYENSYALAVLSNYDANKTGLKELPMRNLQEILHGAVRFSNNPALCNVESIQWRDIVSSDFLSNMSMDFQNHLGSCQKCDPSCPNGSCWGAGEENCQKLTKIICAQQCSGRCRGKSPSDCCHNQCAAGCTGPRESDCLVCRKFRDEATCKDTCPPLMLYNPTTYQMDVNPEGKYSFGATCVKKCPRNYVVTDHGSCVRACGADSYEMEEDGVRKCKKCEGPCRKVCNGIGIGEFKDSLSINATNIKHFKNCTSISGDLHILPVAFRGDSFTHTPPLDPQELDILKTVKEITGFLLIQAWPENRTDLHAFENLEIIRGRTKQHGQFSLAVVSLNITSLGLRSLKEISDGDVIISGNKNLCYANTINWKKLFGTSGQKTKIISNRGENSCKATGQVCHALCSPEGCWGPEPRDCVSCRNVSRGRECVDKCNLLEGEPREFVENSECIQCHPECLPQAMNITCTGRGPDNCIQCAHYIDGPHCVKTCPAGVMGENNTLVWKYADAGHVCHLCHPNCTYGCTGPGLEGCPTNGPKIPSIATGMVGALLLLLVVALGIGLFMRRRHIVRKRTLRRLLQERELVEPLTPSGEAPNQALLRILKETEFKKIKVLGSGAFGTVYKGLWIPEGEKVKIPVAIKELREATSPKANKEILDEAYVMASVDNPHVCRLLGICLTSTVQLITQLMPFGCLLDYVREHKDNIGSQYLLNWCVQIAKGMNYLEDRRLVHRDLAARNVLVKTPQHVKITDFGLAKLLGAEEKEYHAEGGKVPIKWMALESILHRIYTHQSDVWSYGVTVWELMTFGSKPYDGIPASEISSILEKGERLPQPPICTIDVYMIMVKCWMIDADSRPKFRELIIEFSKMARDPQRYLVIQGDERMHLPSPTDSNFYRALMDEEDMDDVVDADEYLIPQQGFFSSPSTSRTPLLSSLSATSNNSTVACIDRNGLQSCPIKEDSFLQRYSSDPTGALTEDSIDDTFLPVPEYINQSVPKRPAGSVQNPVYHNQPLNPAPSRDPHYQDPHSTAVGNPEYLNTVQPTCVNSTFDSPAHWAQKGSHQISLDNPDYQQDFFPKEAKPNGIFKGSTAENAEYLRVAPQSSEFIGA

[4] = Toxicity in NCI-H1975 xenografted BALB/c mouse assessed as induction of mouse mortality at 20 mg/kg po, qd for 7 days; format: organism-based; conditions: in vivo
Method in brief: (§2)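 Athymic mice received 2 × 10⁶ NCI-H1975 cells subcutaneously in the right flank. When tumours reached 100–300 mm³, mice were randomised into control and treatment groups (n = 6 per group), and controls got vehicle alone. Health was checked daily, and body weight and tumour size were measured on set days during treatment.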

Mus musculus [5] = assay: Toxicity in NCI-H1975 xenografted BALB/c mouse assessed as body weight loss at 20 mg/kg po, qd for 21 days; format: organism-based; conditions: in vivo, 504 h
Method in brief: (§3)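 Athymic mice bearing subcutaneous right-flank xenografts (2 × 10⁶ cells, dosed at 100–300 mm³; n = 6 per group; vehicle controls). Health was observed daily and body weight measured on indicated days. Body weight change (%) = (Wt/W0 − 1) × 100 against predosing weight, given as group mean ± SEM.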

[6] = Toxicity in NCI-H1975 xenografted BALB/c mouse assessed as induction of mouse mortality at 8 mg/kg po, qd for 9 days; format: organism-based; conditions: in vivo; method in brief: as §2
Mus musculus [7] = assay: Toxicity in NCI-H1975 xenografted BALB/c mouse assessed as body weight loss at 8 mg/kg po, qd for 21 days; format: organism-based; conditions: in vivo, 504 h; method in brief: as §3
NCI-H1975 [8] = assay: Antitumor activity against human NCI-H1975 cells xenografted in BALB/c mouse assessed as tumor growth inhibition at 8 mg/kg po, qd for 21 days; format: functional, organism-based; method in brief: as §1
Mus musculus [9] = assay: Toxicity in NCI-H1975 xenografted BALB/c mouse assessed as induction of weakness at 8 mg/kg po, qd for 21 days; format: organism-based; conditions: in vivo, 504 h; method in brief: as §3
Mus musculus [10] = assay: Toxicity in NCI-H1975 xenografted BALB/c mouse assessed as induction of eye disease at 8 mg/kg po, qd for 21 days; format: organism-based; conditions: in vivo, 504 h; method in brief: as §3
Mus musculus [11] = assay: Toxicity in NCI-H1975 xenografted BALB/c mouse assessed as induction of exfoliative skin disorder at 8 mg/kg po, qd for 21 days; format: organism-based; conditions: in vivo, 504 h; method in brief: as §3
Mus musculus [12] = assay: Toxicity in NCI-H1975 xenografted BALB/c mouse assessed as induction of lethargy at 8 mg/kg po, qd for 21 days; format: organism-based; conditions: in vivo, 504 h; method in brief: as §3
Mus musculus [13] = assay: Toxicity in NCI-H1975 xenografted BALB/c mouse assessed as induction of exfoliative skin disorder at 4 mg/kg po, qd for 21 days; format: organism-based; conditions: in vivo, 504 h; method in brief: as §3
Mus musculus [14] = assay: Toxicity in NCI-H1975 xenografted BALB/c mouse assessed as induction of lethargy at 4 mg/kg po, qd for 21 days; format: organism-based; conditions: in vivo, 504 h; method in brief: as §3
Mus musculus [15] = assay: Toxicity in NCI-H1975 xenografted BALB/c mouse assessed as induction of eye disease at 4 mg/kg po, qd for 21 days; format: organism-based; conditions: in vivo, 504 h; method in brief: as §3
NCI-H1975 [16] = assay: Antitumor activity against human NCI-H1975 cells xenografted in BALB/c mouse assessed as tumor growth inhibition at 4 mg/kg po, qd for 21 days; format: functional, organism-based; method in brief: as §1
Mus musculus [17] = assay: Toxicity in NCI-H1975 xenografted BALB/c mouse assessed as body weight loss at 4 mg/kg po, qd for 21 days; format: organism-based; conditions: in vivo, 504 h; method in brief: as §3
Mus musculus [18] = assay: Toxicity in NCI-H1975 xenografted BALB/c mouse assessed as induction of weakness at 4 mg/kg po, qd for 21 days; format: organism-based; conditions: in vivo, 504 h; method in brief: as §3
[19] = Toxicity in NCI-H1975 xenografted BALB/c mouse assessed as induction of mouse mortality at 4 mg/kg po, qd for 9 days; format: organism-based; conditions: in vivo; method in brief: as §2
Mus musculus [20] = assay: Toxicity in human HCC827 cells xenografted BALB/c mouse assessed as induction of eye disease at 5 mg/kg po, qd for 12 days; format: organism-based; conditions: in vivo, 288 h; method in brief: as §3
Mus musculus [21] = assay: Toxicity in human HCC827 cells xenografted BALB/c mouse assessed as induction of exfoliative skin disorders at 5 mg/kg po, qd for 12 days; format: organism-based; conditions: in vivo, 288 h; method in brief: as §3
[22] = AUC (0 to infinity) in Sprague-Dawley rat at 1 mg/kg, iv by LC/MS/MS method; format: ADME, organism-based; design: dose 1 mg/kg, time infinity, route intravenous; conditions: in vivo
Method in brief: (§4)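 Male Sprague-Dawley rats (n = 3) dosed once at 1 mg/kg iv via tail vein, or once at 5 mg/kg by oral gavage, using the same formulation. Serial blood samples were taken over 24 h. Plasma levels were measured by LC/MS/MS (C18 column, 10 mM ammonium formate-0.1% formic acid water/methanol 10/90, ESI positive). Parameters were derived by noncompartmental analysis.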

Mus musculus [23] = assay: Toxicity in human A431 cells xenografted BALB/c mouse assessed as induction of exfoliative skin disorders at 5 and 10 mg/kg po, qd for 18 days; format: organism-based, A-431; conditions: in vivo, 432 h; method in brief: as §3
[24] = Elimination half-life in Sprague-Dawley rat at 1 mg/kg, iv incubated for 24 hrs by LC/MS/MS method; format: ADME, organism-based; conditions: in vivo, read-out: beta t1/2 (converted); method in brief: as §4
A-431 [25] = assay: Antitumor activity against human A431 cells xenografted in BALB/c mouse assessed as tumor growth inhibition at 5 mg/kg po, qd for 18 days; format: functional, organism-based; method in brief: as §1
HCC827 = assay: Antitumor activity against human HCC827 cells xenografted in BALB/c mouse assessed as tumor growth inhibition at 5 mg/kg po, qd for 12 days; format: functional, organism-based; method in brief: as §1
Mus musculus [26] = assay: Toxicity in NCI-H1975 xenografted BALB/c mouse assessed as body weight change at 20 mg/kg po, qd for 21 days; format: organism-based; conditions: in vivo, 504 h; method in brief: as §3
[27] = AUC (0 to 24 hrs) in Sprague-Dawley rat at 1 mg/kg, iv by LC/MS/MS method; format: ADME, organism-based; design: time < 24 hr, dose 1 mg/kg, route intravenous; conditions: in vivo; method in brief: as §4
[28] = Bioavailability in Sprague-Dawley rat at 1 mg/kg, iv incubated for 24 hrs by LC/MS/MS method; format: ADME, organism-based; conditions: in vivo; method in brief: as §4
Mus musculus [29] = assay: Toxicity in human A431 cells xenografted BALB/c mouse assessed as induction of eye diseases at 5 and 10 mg/kg po, qd for 18 days; format: organism-based, A-431; conditions: in vivo, 432 h; method in brief: as §3
Mus musculus [30] = assay: Toxicity in human HCC827 cells xenografted BALB/c mouse assessed as body weight loss at 5 mg/kg po, qd for 12 days; format: organism-based; conditions: in vivo, 288 h; method in brief: as §3
A-431 [31] = assay: Antitumor activity against human A431 cells xenografted in BALB/c mouse assessed as tumor growth inhibition at 10 mg/kg po, qd for 18 days; format: functional, organism-based; method in brief: as §1
[32] = Mean residence time in Sprague-Dawley rat at 1 mg/kg, iv incubated for 24 hrs by LC/MS/MS method; format: ADME, organism-based; conditions: in vivo; method in brief: as §4
Mus musculus [33] = assay: Toxicity in human A431 cells xenografted BALB/c mouse assessed as body weight loss at 5 and 10 mg/kg po, qd for 18 days; format: organism-based, A-431; conditions: in vivo, 432 h; method in brief: as §3
[34] = Apparent volume of distribution in Sprague-Dawley rat at 1 mg/kg, iv incubated for 24 hrs by LC/MS/MS method; format: ADME, organism-based; conditions: in vivo, read-out: Vd(app); method in brief: as §4
[35] = Clearance in Sprague-Dawley rat at 1 mg/kg, iv incubated for 24 hrs by LC/MS/MS method; format: ADME, organism-based; conditions: in vivo; method in brief: as §4

Structure (SMILES): C#Cc1cccc(Nc2ncnc3cc(OCC)c(NC(=O)/C=C/CN(C)C4CC4)cc23)c1
- TGI (NCI-H1975 [1]): Active
- GI50 (NCI-H1975 [2]): 41 nM
- IC50 [3]: 2.4 nM
- mortality at 168 h [4]: > 50%
- Activity (Mus musculus [5]): Toxic

Structure (SMILES): COc1cc2ncnc(Nc3ccc(F)c(Cl)c3)c2cc1NC(=O)/C=C/CNC1CC1
- mortality at 216 h [6]: > 50%
- Activity (Mus musculus [7]): Toxic
- TGI (NCI-H1975 [8]): Active
- Activity (Mus musculus [9]): Toxic
- Activity (Mus musculus [10]): Toxic
- Activity (Mus musculus [11]): Toxic
- GI50 (NCI-H1975 [2]): 11.2 nM
- IC50 [3]: 2.1 nM
- Activity (Mus musculus [12]): Toxic

Structure (SMILES): CCOc1cc2ncnc(Nc3ccc(F)c(Cl)c3)c2cc1NC(=O)/C=C/CNC1CC1
- Activity (Mus musculus [13]): Toxic
- Activity (Mus musculus [14]): Toxic
- GI50 (NCI-H1975 [2]): 11.6 nM
- IC50 [3]: 0.9 nM
- Activity (Mus musculus [15]): Toxic
- TGI (NCI-H1975 [16]): Active
- Activity (Mus musculus [17]): Toxic
- Activity (Mus musculus [18]): Toxic
- mortality at 216 h [19]: > 50%

Structure (SMILES): C#Cc1cccc(Nc2ncnc3cc(O[C@H]4CCOC4)c(NC(=O)/C=C/CNC4CC4)cc23)c1
- Activity (Mus musculus [20]): Non-toxic
- Activity (Mus musculus [21]): Non-toxic
- TGI (NCI-H1975 [1]): Active
- AUC(0-inf) [22]: 480 ng·h/mL
- Activity (Mus musculus [23]): Non-toxic
- half-life [24]: 2.3 h
- TGI (A-431 [25]): inactive
- TGI (HCC827): Active
- Activity (Mus musculus [26]): Non-toxic
- GI50 (NCI-H1975 [2]): 16.1 nM
- IC50 [3]: 5.6 nM
- AUC(0-t) at 24 h [27]: 471 ng·h/mL
- bioavailability [28]: 37.9%
- Activity (Mus musculus [29]): Non-toxic
- Activity (Mus musculus [30]): Non-toxic
- TGI (A-431 [31]): Active
- MRT [32]: 1.7 h
- Activity (Mus musculus [33]): Non-toxic
- Vd [34]: 2.2 L/kg
- clearance [35]: 50 mL/min/kg
